# Measurements: ChEMBL document CHEMBL2177094, “Structure dependence of long-chain [18F]fluorothia fatty acids as myocardial fatty acid oxidation probes” (J Med Chem, 2012)
# Experiments:
# [1] = system: Bone; assay: Drug uptake in overnight fasted Sprague-Dawley rat bone at 0.7 to 1.4 MBq, iv preincubated with POCA for 2 hrs before compound administration measured at 120 mins post treatment; format: ADME, organism-based, Bone element; conditions: in vivo
# Outline: (§1)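 Overnight-fasted female Sprague-Dawley rats under isoflurane received the [18F] tracer in 0.5–1.0% BSA/saline by tail vein. POCA group: 30 mg/kg i.p. 2 h before tracer. Tissues were excised at 30 or 120 min, weighed and gamma-counted with decay correction. Uptake = % dose kg/g, i.e. CPM tissue × body wt (kg) × 100 / (tissue wt (g) × CPM dose). n = 5–6.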
# [2] = system: Heart; assay: Biodistribution in overnight fasted Sprague-Dawley rat heart aqueous fraction at 0.7 to 1.4 MBq, iv preincubated with POCA for 2 hrs before compound administration measured at 30 mins post treatment by Folch-type extraction method; format: ADME, organism-based; conditions: in vivo, 0.5 h
# Outline: (§2)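 Female Sprague-Dawley rats, fasted overnight, under isoflurane (3.5% induction, 1.5% maintenance). [18F] tracer in 0.5–1.0% BSA/saline was given by tail vein. POCA group: 30 mg/kg i.p. 120 min before tracer. About 0.5 g tissue was homogenized and sonicated in chloroform/methanol (2:1) at 0 °C, then 40% urea and 5% H2SO4 were added and spun 10 min at 1,800 g. Aqueous, organic and pellet fractions were counted as % of total.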
# [3] = system: Liver; assay: Drug uptake in overnight fasted Sprague-Dawley rat liver at 9 to 11 MBq, iv at 5 mins by microPET analysis; format: ADME, organism-based; conditions: in vivo
# Outline: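 Female rats fasted overnight, under isoflurane. 18F-labelled tracer (9–11 MBq) given into a tail vein. Dynamic PET acquisition over the upper thorax for 50 min, then a static whole-body scan 55–115 min post-injection. 2–5 rats per tracer.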
# [4] = system: Muscle tissue; assay: Biodistribution in overnight fasted Sprague-Dawley rat muscle pellet fraction at 0.7 to 1.4 MBq, iv at 30 mins by Folch-type extraction method; format: ADME, organism-based; conditions: in vivo, 0.5 h; outline: as §2
# [5] = system: Liver; assay: Drug uptake in overnight fasted Sprague-Dawley rat liver at 0.7 to 1.4 MBq, iv preincubated with POCA for 2 hrs before compound administration measured at 120 mins post treatment; format: ADME, organism-based; conditions: in vivo
# Outline: (§3)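 Female rats fasted overnight, under isoflurane (3.5% induction, 1.5% maintenance). 18F-labelled tracer formulated in 0.5–1.0% BSA/saline, injected via tail vein. Tissues harvested at 30 or 120 min, weighed, gamma-counted, decay-corrected. Uptake expressed as % dose kg/g, i.e. tissue CPM × body wt (kg) × 100 / (tissue wt (g) × dose CPM). POCA groups received 30 mg/kg i.p. 2 h before tracer. n = 5–6.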
# [6] = system: Muscle tissue; assay: Biodistribution in overnight fasted Sprague-Dawley rat muscle aqueous fraction at 0.7 to 1.4 MBq, iv preincubated with POCA for 2 hrs before compound administration measured at 30 mins post treatment by Folch-type extraction method; format: ADME, organism-based; conditions: in vivo, 0.5 h; outline: as §2
# [7] = system: Lung; assay: Drug uptake in overnight fasted Sprague-Dawley rat lung at 0.7 to 1.4 MBq, iv preincubated with POCA for 2 hrs before compound administration measured at 30 mins post treatment; format: ADME, organism-based; conditions: in vivo, 0.5 h; outline: as §3
# [8] = system: Brain; assay: Drug uptake in overnight fasted Sprague-Dawley rat brain at 0.7 to 1.4 MBq, iv preincubated with POCA for 2 hrs before compound administration measured at 120 mins post treatment; format: ADME, organism-based; conditions: in vivo; outline: as §1
# [9] = system: Liver; assay: Biodistribution in overnight fasted Sprague-Dawley rat liver organic fraction at 0.7 to 1.4 MBq, iv preincubated with POCA for 2 hrs before compound administration measured at 120 mins post treatment by Folch-type extraction method; format: ADME, organism-based; conditions: in vivo; outline: as §2
# [10] = system: Brain; assay: Drug uptake in overnight fasted Sprague-Dawley rat brain at 0.7 to 1.4 MBq, iv preincubated with POCA for 2 hrs before compound administration measured at 30 mins post treatment; format: ADME, organism-based; conditions: in vivo, 0.5 h; outline: as §1
# [11] = system: Liver; assay: Biodistribution in overnight fasted Sprague-Dawley rat liver aqueous fraction at 0.7 to 1.4 MBq, iv preincubated with POCA for 2 hrs before compound administration measured at 30 mins post treatment by Folch-type extraction method; format: ADME, organism-based; conditions: in vivo, 0.5 h; outline: as §2
# [12] = system: Kidney; assay: Drug uptake in overnight fasted Sprague-Dawley rat kidney at 0.7 to 1.4 MBq, iv at 30 mins; format: ADME, organism-based; conditions: in vivo, 0.5 h; outline: as §3
# [13] = system: Heart; assay: Biodistribution in overnight fasted Sprague-Dawley rat heart aqueous fraction at 0.7 to 1.4 MBq, iv preincubated with POCA for 2 hrs before compound administration measured at 120 mins post treatment by Folch-type extraction method; format: ADME, organism-based; conditions: in vivo; outline: as §2
# [14] = system: Muscle tissue; assay: Drug uptake in overnight fasted Sprague-Dawley rat muscle at 0.7 to 1.4 MBq, iv at 120 mins; format: ADME, organism-based; conditions: in vivo, 2 h; outline: as §3
# [15] = system: Muscle tissue; assay: Drug uptake in overnight fasted Sprague-Dawley rat muscle at 0.7 to 1.4 MBq, iv at 30 mins; format: ADME, organism-based; conditions: in vivo, 0.5 h; outline: as §3
# [16] = system: Lung; assay: Drug uptake in overnight fasted Sprague-Dawley rat lung at 0.7 to 1.4 MBq, iv preincubated with POCA for 2 hrs before compound administration measured at 120 mins post treatment; format: ADME, organism-based; conditions: in vivo; outline: as §3
# [17] = system: Brain; assay: Drug uptake in overnight fasted Sprague-Dawley rat brain at 0.7 to 1.4 MBq, iv at 30 mins; format: ADME, organism-based; conditions: in vivo, 0.5 h; outline: as §1
# [18] = system: Liver; assay: Biodistribution in overnight fasted Sprague-Dawley rat liver aqueous fraction at 0.7 to 1.4 MBq, iv preincubated with POCA for 2 hrs before compound administration measured at 120 mins post treatment by Folch-type extraction method; format: ADME, organism-based; conditions: in vivo; outline: as §2
# [19] = system: Liver; assay: Biodistribution in overnight fasted Sprague-Dawley rat liver aqueous fraction at 0.7 to 1.4 MBq, iv at 30 mins by Folch-type extraction method; format: ADME, organism-based; conditions: in vivo, 0.5 h; outline: as §2
# [20] = system: Heart; assay: Biodistribution in overnight fasted Sprague-Dawley rat heart pellet fraction at 0.7 to 1.4 MBq, iv at 30 mins by Folch-type extraction method; format: ADME, organism-based; conditions: in vivo, 0.5 h; outline: as §2
# [21] = system: Bone; assay: Drug uptake in overnight fasted Sprague-Dawley rat bone at 0.7 to 1.4 MBq, iv preincubated with POCA for 2 hrs before compound administration measured at 30 mins post treatment; format: ADME, organism-based, Bone element; conditions: in vivo, 0.5 h; outline: as §1
# [22] = system: Liver; assay: Biodistribution in overnight fasted Sprague-Dawley rat liver pellet fraction at 0.7 to 1.4 MBq, iv at 120 mins by Folch-type extraction method; format: ADME, organism-based; conditions: in vivo, 2 h; outline: as §2
# [23] = system: Liver; assay: Biodistribution in overnight fasted Sprague-Dawley rat liver pellet fraction at 0.7 to 1.4 MBq, iv preincubated with POCA for 2 hrs before compound administration measured at 120 mins post treatment by Folch-type extraction method; format: ADME, organism-based; conditions: in vivo; outline: as §2
# [24] = system: Muscle tissue; assay: Biodistribution in overnight fasted Sprague-Dawley rat muscle organic fraction at 0.7 to 1.4 MBq, iv at 120 mins by Folch-type extraction method; format: ADME, organism-based; conditions: in vivo, 2 h; outline: as §2
# [25] = system: Heart; assay: Biodistribution in overnight fasted Sprague-Dawley rat heart organic fraction at 0.7 to 1.4 MBq, iv at 30 mins by Folch-type extraction method; format: ADME, organism-based; conditions: in vivo, 0.5 h; outline: as §2
# [26] = system: Lung; assay: Drug uptake in overnight fasted Sprague-Dawley rat lung at 0.7 to 1.4 MBq, iv at 120 mins; format: ADME, organism-based; conditions: in vivo, 2 h; outline: as §3
# [27] = system: Liver; assay: Drug uptake in overnight fasted Sprague-Dawley rat liver at 0.7 to 1.4 MBq, iv at 120 mins; format: ADME, organism-based; conditions: in vivo, 2 h; outline: as §3
# [28] = system: Muscle tissue; assay: Biodistribution in overnight fasted Sprague-Dawley rat muscle pellet fraction at 0.7 to 1.4 MBq, iv at 120 mins by Folch-type extraction method; format: ADME, organism-based; conditions: in vivo, 2 h; outline: as §2
# [29] = system: Muscle tissue; assay: Biodistribution in overnight fasted Sprague-Dawley rat muscle aqueous fraction at 0.7 to 1.4 MBq, iv at 120 mins by Folch-type extraction method; format: ADME, organism-based; conditions: in vivo, 2 h; outline: as §2
# [30] = system: Heart; assay: Biodistribution in overnight fasted Sprague-Dawley rat heart pellet fraction at 0.7 to 1.4 MBq, iv at 120 mins by Folch-type extraction method; format: ADME, organism-based; conditions: in vivo, 2 h; outline: as §2
Drug uptake [1] [%IDKg/g],Drug uptake [2] [%],Drug uptake [3],Drug uptake [4] [%],Drug uptake [5] [%IDKg/g],Drug uptake [6] [%],Drug uptake [7] [%IDKg/g],Drug uptake [8] [%IDKg/g],Drug uptake [9] [%],Drug uptake [10] [%IDKg/g],Drug uptake [11] [%],Drug uptake [12] [%IDKg/g],Drug uptake [13] [%],Drug uptake [14] [%IDKg/g],Drug uptake [15] [%IDKg/g],Drug uptake [16] [%IDKg/g],Drug uptake [17] [%IDKg/g],Drug uptake [18] [%],Drug uptake [19] [%],Drug uptake [20] [%],SMILES,other results
0.2104,3.84,Active,38.95,0.419,7.7,0.1163,0.0519,64.78,0.0879,10.75,0.2095,3.3,0.0263,0.039,0.0536,0.033,7.45,9.65,70.16,O=C(O)CCCCSCCCCCCCCCCCC[18F],Drug uptake [21]: 0.1037 %IDKg/g; Drug uptake [22]: 54.58%; Drug uptake [23]: 27.76%; Drug uptake [24]: 39.74%; Drug uptake [25]: 25.81%; Drug uptake [26]: 0.0702 %IDKg/g; Drug uptake [27]: 0.7548 %IDKg/g; Drug uptake [28]: 42.06%; Drug uptake [29]: 18.18%; Drug uptake [30]: 67.39%
0.4042,7.73,Active,32.22,0.1341,25.8,0.0998,0.031,67.69,0.0385,31.69,0.1872,3.39,0.0181,0.0303,0.0244,0.02,10.23,15.36,78.72,O=C(O)CCSCCCCCCCCCCCCCC[18F],Drug uptake [21]: 0.2289 %IDKg/g; Drug uptake [22]: 36.13%; Drug uptake [23]: 22.07%; Drug uptake [24]: 48.9%; Drug uptake [25]: 17.29%; Drug uptake [26]: 0.0339 %IDKg/g; Drug uptake [27]: 0.3759 %IDKg/g; Drug uptake [28]: 39.51%; Drug uptake [29]: 11.58%; Drug uptake [30]: 71.45%
0.6549,15.28,Active,43.18,0.4433,25.13,0.0676,0.0578,50,0.04879,20.23,0.209,7.53,0.0109,0.031,0.0472,0.067,11.52,13.52,58.8,O=C(O)CCSCCCCCCCCCCCC[18F],Drug uptake [21]: 0.179 %IDKg/g; Drug uptake [22]: 63.27%; Drug uptake [23]: 38.47%; Drug uptake [24]: 34%; Drug uptake [25]: 38.56%; Drug uptake [26]: 0.0183 %IDKg/g; Drug uptake [27]: 0.47 %IDKg/g; Drug uptake [28]: 49.81%; Drug uptake [29]: 16.17%; Drug uptake [30]: 76.93%
0.299,10.15,Active,59.12,0.1666,24.06,0.0458,0.0206,68.06,0.0368,16.3,0.2035,4.19,0.0171,0.0201,0.0179,0.0206,8.1,8.43,88.67,O=C(O)CCSCCCC/C=C\CCCCCCCC[18F],Drug uptake [21]: 0.1475 %IDKg/g; Drug uptake [22]: 59.56%; Drug uptake [23]: 23.82%; Drug uptake [24]: 21.98%; Drug uptake [25]: 8.46%; Drug uptake [26]: 0.0228 %IDKg/g; Drug uptake [27]: 0.8488 %IDKg/g; Drug uptake [28]: 67.95%; Drug uptake [29]: 9.91%; Drug uptake [30]: 88.78%
